Activity calls are given as the source filed them. The rule behind the calls is not given here.
How the values were obtained:
[1] = Cmax in Cynomolgous monkey at 5 mg/kg, po by LC-MS/MS analysis; type: ADME, organism-based, Macaca fascicularis; settings: cynomolgus monkey, in vivo
Summary of the method: (§1)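 Single dose to fasted male C57BL6 mice, Sprague-Dawley rats, beagle dogs and cynomolgus monkeys, either IV at 1 mg/kg or PO as a solution at 5 mg/kg, in 80% PEG 400 in water. Plasma concentrations were measured by LC-MS/MS. PK parameters come from noncompartmental analysis using nominal doses and nominal sampling times.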

[2] = molecular target: Nuclear receptor subfamily 1 group I member 2 (Homo sapiens, UniProt O75469); test: Induction of PXR (unknown origin)
Chain of Nuclear receptor subfamily 1 group I member 2 (O75469 whole entry): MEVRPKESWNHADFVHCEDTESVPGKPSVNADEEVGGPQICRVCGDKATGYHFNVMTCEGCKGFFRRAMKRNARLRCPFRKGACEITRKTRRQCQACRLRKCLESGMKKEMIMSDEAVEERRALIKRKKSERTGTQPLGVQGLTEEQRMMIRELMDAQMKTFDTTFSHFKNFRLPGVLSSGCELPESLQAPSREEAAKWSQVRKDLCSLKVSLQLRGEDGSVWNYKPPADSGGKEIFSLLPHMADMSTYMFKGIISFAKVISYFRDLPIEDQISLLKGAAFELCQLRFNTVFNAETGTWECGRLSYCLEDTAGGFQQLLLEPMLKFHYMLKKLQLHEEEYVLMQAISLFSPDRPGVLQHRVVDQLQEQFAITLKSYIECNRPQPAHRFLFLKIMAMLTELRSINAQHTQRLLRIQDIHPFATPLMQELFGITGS

[3] = Tmax in Sprague-Dawley rat at 5 mg/kg, po by LC-MS/MS analysis; type: ADME, organism-based; settings: in vivo
Summary of the method: (§2)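 Fasted males (C57BL6 mice, Sprague−Dawley rats, beagle dogs, cynomolgus monkeys) given a single oral solution dose of 5 mg/kg in 80% PEG 400 in water. Plasma sampled over time, analysed by LC-MS/MS. Noncompartmental analysis used nominal doses and nominal sampling times.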

[4] = molecular target: Multidrug and toxin extrusion protein 2 (Homo sapiens, UniProt Q86VL8); test: Inhibition of MATE2 (unknown origin) transfected in HEK293 cells; type: cell-based
Chain of Multidrug and toxin extrusion protein 2 (Q86VL8 whole entry): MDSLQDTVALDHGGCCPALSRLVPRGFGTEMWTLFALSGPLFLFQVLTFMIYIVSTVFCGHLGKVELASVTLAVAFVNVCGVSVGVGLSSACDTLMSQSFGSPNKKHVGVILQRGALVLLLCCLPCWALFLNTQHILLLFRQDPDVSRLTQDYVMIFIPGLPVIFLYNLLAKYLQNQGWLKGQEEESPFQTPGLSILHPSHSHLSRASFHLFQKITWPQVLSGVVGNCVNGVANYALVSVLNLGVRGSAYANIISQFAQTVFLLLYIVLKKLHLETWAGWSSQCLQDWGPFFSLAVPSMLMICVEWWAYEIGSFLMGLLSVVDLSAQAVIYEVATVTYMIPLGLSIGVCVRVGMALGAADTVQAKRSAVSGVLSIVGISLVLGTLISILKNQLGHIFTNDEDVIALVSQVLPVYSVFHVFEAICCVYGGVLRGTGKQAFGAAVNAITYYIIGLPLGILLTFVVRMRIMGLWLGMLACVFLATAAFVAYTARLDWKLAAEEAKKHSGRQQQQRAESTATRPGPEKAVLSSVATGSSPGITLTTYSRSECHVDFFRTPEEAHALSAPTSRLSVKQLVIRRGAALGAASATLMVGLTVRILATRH

[5] = Clearance in Sprague-Dawley rat at 1 mg/kg, iv by LC-MS/MS analysis; type: ADME, organism-based; settings: in vivo; summary of the method: as §1
[6] = Metabolic stability in Cynomolgous monkey hepatocytes assessed as half life at 1 uM incubated upto 180 mins; settings: cynomolgus monkey
[7] = Plasma protein binding in Cynomolgous monkey at 1 uM incubated for 4 to 24 hrs by equilibrium dialysis method; type: ADME, cell-free, Macaca fascicularis; settings: cynomolgus monkey, time 4-24 hrs, read-out: PPB (converted)
Summary of the method: (§3)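 Rapid equilibrium dialysis in mouse, rat, dog, monkey or human plasma for 4 or 24 h; test concentrations 1, […].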

[8] = Ratio of drug concentration in blood to plasma in Cynomolgous monkey at 5 uM incubated for 60 mins; type: ADME, cell-free, Macaca fascicularis; settings: cynomolgus monkey
Summary of the method: (§4)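 Compound at 5 μM in whole blood of each species, 37 ± 1 °C for 60 min; blood-to-plasma ratio and red blood cell partitioning determined.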

Cytochrome P450 2B6 = molecular target: T1, Cytochrome P450 2B6 (Homo sapiens, UniProt P20813); test: Induction of CYP2B6 (unknown origin) in human hepatocytes upto 30 uM; type: ADME, cell-based, Hepatocyte
T1 sequence (P20813 whole entry): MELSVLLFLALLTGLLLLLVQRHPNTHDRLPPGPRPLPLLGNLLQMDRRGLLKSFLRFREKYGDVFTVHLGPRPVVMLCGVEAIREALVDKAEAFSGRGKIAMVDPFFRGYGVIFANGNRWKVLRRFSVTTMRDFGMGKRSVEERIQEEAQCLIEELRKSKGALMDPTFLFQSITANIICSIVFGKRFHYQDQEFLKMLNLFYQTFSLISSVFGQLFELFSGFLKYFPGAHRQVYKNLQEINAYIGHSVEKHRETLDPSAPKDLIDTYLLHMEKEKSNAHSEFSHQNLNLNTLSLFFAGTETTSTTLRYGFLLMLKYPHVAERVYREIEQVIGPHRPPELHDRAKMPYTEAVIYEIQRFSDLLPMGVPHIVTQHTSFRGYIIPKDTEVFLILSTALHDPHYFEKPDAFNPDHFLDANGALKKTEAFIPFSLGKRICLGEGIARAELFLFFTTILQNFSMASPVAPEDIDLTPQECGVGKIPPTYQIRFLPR

[9] = Tmax in C57BL/6J mouse at 5 mg/kg, po by LC-MS/MS analysis; type: ADME, organism-based; settings: in vivo; summary of the method: as §2
[10] = Half life in Beagle dog at 1 mg/kg, iv by LC-MS/MS analysis; type: ADME, organism-based, Canis lupus familiaris; settings: in vivo; summary of the method: as §1
[11] = Ratio of drug concentration in blood to plasma in dog at 5 uM incubated for 60 mins; type: ADME, cell-free, Canis lupus familiaris; summary of the method: as §4
[12] = Tmax in Beagle dog at 5 mg/kg, po by LC-MS/MS analysis; type: ADME, organism-based, Canis lupus familiaris; settings: in vivo; summary of the method: as §2
Hepatitis B virus = test: Antiviral activity against HBV infected in human primary hepatocyte cells assessed as decrease in HBeAg level pre-infected cells with virus followed by compound treatment for 3 days and subsequent replacement of medium with compound measured after 4 days by CLIA; type: functional, organism-based
[13] = Efflux ratio of apparent permeability in human Caco-2 cells at 1 uM incubated for 1 hr; type: ADME, cell-based
Summary of the method: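 Bidirectional transport across Caco-2 cells in HBSS, pH 7.4, 0.1% final DMSO. Compound was tested at 1 or 2 μM for 1 h at 37 °C, 5% CO2. Apical and basal samples gave apparent permeability A→B and B→A, and the efflux ratio.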

[14] = Effect on mitochondrial activity in human HepG2 cells upto 10 uM; type: toxicity, cell-based; settings: hepg2, 10 µM
[15] = Half life in C57BL/6J mouse at 1 mg/kg, iv by LC-MS/MS analysis; type: ADME, organism-based; settings: in vivo; summary of the method: as §1
[16] = AUC (infinity) in Sprague-Dawley rat at 1 mg/kg, iv by LC-MS/MS analysis; type: ADME, organism-based; settings: in vivo; summary of the method: as §1
[17] = Plasma protein binding in rat at 1 uM incubated for 4 to 24 hrs by equilibrium dialysis method; type: ADME, cell-free; settings: time 4-24 hrs, read-out: PPB (converted); summary of the method: as §3
[18] = Half life in Cynomolgous monkey at 1 mg/kg, iv by LC-MS/MS analysis; type: ADME, organism-based, Macaca fascicularis; settings: cynomolgus monkey, in vivo; summary of the method: as §1
Cav1.2 = test: Inhibition of Cav1.2 (unknown origin) expressed in mammalian cells at 10 uM by automated patch-clamp method; type: toxicity, cell-based, Homo sapiens; settings: mammalian cells expressing Cav1.2
Summary of the method: (§5)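 Currents of hERG, Nav1.5 or Cav1.2 channels expressed in mammalian cells recorded by automated patch clamp (QPatch 48) at room temperature.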

Nav1.5 = test: Inhibition of Nav1.5 (unknown origin) expressed in mammalian cells at 10 uM by automated patch-clamp method; type: toxicity, cell-based, Homo sapiens; settings: mammalian cells expressing Nav1.5; summary of the method: as §5
[19] = Half life in Beagle dog at 5 mg/kg, po by LC-MS/MS analysis; type: ADME, organism-based, Canis lupus familiaris; settings: in vivo; summary of the method: as §1
Mus musculus = test: Effect on HBeAg level in C57BL/6 mouse infected with AAV-Hepatitis B virus at 15 to 50 mg/kg, po qd for 56 days followed by induction of compound washout period for 14 days; type: functional, organism-based; settings: dose 15-50 mg/kg, time 70.0 day
[20] = Effect on mitochondrial biogenesis in human HepG2 cells upto 10 uM; type: toxicity, cell-based; settings: hepg2, 10 µM
[21] = Effect on cell proliferation in bone marrow (unknown origin) upto 10 uM; type: toxicity, tissue-based
[22] = Plasma protein binding in mouse at 2 uM incubated for 4 to 24 hrs by equilibrium dialysis method; type: ADME, cell-free; settings: time 4-24 hrs, read-out: PPB
Summary of the method: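 Rapid equilibrium dialysis in mouse, rat, dog, monkey or human plasma for 4 or 24 h at 2 μM.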

[23] = Stability in simulated intestinal fluid for >24 hrs; type: physicochemical; settings: simulated gi fluid
Summary of the method: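 Stability tested in simulated gastric fluid containing pepsin and simulated intestinal fluid containing pancreatin.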

[24] = Prodrug conversion in Sprague-Dawley rat assessed as formation of N-(3-cyano-4-fluorophenyl)-4-(2-((3-ethynyloxetan-3-yl)amino)-2-oxoacetyl)-1,3,5-trimethyl-1H-pyrrole-2-carboxamide metabolite at 37.8 mg/kg, po measured for 24 hrs; type: ADME, organism-based; settings: in vivo
Summary of the method: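 Single oral prodrug dose at molar equivalent of 30 mg/kg (rats) or […] of parent in 95% PEG 400/5% copovidone; whole blood collected into 4 volumes 75% MeOH/25% acetonitrile, centrifuged, parent quantified by LC-MS/MS; noncompartmental PK analysis.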

C#CC1(NC(=O)C(=O)c2c(C)c(C(=O)Nc3ccc(F)c(C#N)c3)n(C)c2C)COC1
Cmax [1]: 490 ng/mL
Activity [2]: Not_active
Tmax [3]: 1.67 h
IC50 [4]: > 11.8 µM
clearance [5]: 6.09 mL/min/kg
half-life at 1 µM [6]: > 6 h
fraction unbound at 1 µM [7]: 0.284
blood plasma ratio at 1 h, 5 µM [8]: 0.83
Activity (Cytochrome P450 2B6): Not_active
Tmax [9]: 1 h
half-life [10]: 6.38 h
blood plasma ratio at 1 h, 5 µM [11]: 0.82
Tmax [12]: 2.17 h
EC50 (Hepatitis B virus): 0.0105 µM
efflux ratio at 1 h, 1 µM [13]: 7.8
Activity [14]: Non-toxic
half-life [15]: 1.37 h
AUC(0-inf) [16]: 2780 ng·h/mL
fraction unbound at 1 µM [17]: 0.211
half-life [18]: 1.85 h
IC50 (Cav1.2): > 10 µM
IC50 (Nav1.5): > 10 µM
half-life [19]: 7.83 h
Activity (Mus musculus): inactive
Activity [20]: Non-toxic
Activity [21]: Non-toxic

C#CC1(N(COP(=O)([O-])[O-])C(=O)C(=O)c2c(C)c(C(=O)Nc3ccc(F)c(C#N)c3)n(C)c2C)COC1.[Na+].[Na+]
fraction unbound at 2 µM [22]: 0.0913
Stability [23]: Stable
Drug metabolism [24]: metabolite_detected

From ChEMBL document CHEMBL6092224, “The Discovery and Preclinical Profile of ALG-000184, a Prodrug of the Potent Hepatitis B Virus Capsid Assembly Modulator ALG-001075” (J Med Chem, 2024)
